Experimental data gathered from unrelated publications.
Compare with care: the assays were run in different laboratories.

| SMILES | cell line | assay | setting | measurement | value |
| --- | --- | --- | --- | --- | --- |
| CC(=O)Nc1ccc(/C(C)=N/N=c2\sc(C(C)=O)nn2-c2ccc(C)cc2)cc1 | HepG2 | cell growth or viability, MTT | 0.312 µM | viability | 100% |
| CC(C)(C)c1cnc(CSc2cnc(NC(=O)C3CCN(CCCCSc4cccc5c4C(=O)N(C4CCC(=O)NC4=O)C5=O)CC3)s2)o1 (centres unmarked) | HH | cell growth or viability, CCK-8 | 1 nM | viability | 100% |
| CCOC(=O)c1nn(-c2cccc(Cl)c2)/c(=N/N=C(\C)c2ccc(NC(=O)c3ccccc3)cc2)s1 | HepG2 | cell growth or viability, MTT | 1.25 µM | viability | 2.72% |
| O=C(Nc1ccc(C(F)(F)F)cc1)Nc1cccc([N+](=O)[O-])c1 | LAD2 | degranulation |  | IC50 | 0.37 µM |
| C[C@H]1Oc2cc(cnc2N)-c2c(nn(C)c2C#N)CN(C)C(=O)c2ccc(F)cc21 | A-431 | cell growth or viability |  | IC50 | > 10 µM |
| Nc1ncnc2c1c(/C=C/C(=O)N1CCC(CCO)CC1)nn2CC1CCCC1 | OE33 | cell growth or viability, resazurin | 5 days | EC50 | > 30 µM |
| O=C(Nc1ccc(Oc2nnc(-c3ccc(Cl)cc3)c3ccccc23)cc1)c1cccc([N+](=O)[O-])c1 | HepG2 | cell growth or viability, MTT | 2.5 µM | cell death | 96.4% |
| O=C(Nc1ccc([N+](=O)[O-])cc1)Nc1ccc(C(F)(F)F)cc1 | LAD2 | degranulation |  | IC50 | 0.17 µM |
| Cc1cc(C)n(C(C(=O)OC(C)C)n2nc(C)cc2C)n1 | A-431 | cell growth or viability, MTT | 72 h | IC50 | > 50 µM |
| Nc1ncnc2c1c(/C=C/C(=O)N1CCOCC1)nn2CC1CCCC1 | OE33 | cell growth or viability, resazurin | 5 days | EC50 | > 30 µM |
| CC(=NNC(=O)c1ccccc1Br)c1ccc(Nc2nnc(-c3ccc(Cl)cc3)c3ccccc23)cc1 | HepG2 | cell growth or viability, MTT | 5 µM | cell death | 95.6% |
| CC(C)(C)c1cnc(CSc2cnc(NC(=O)C3CCN(C(=O)CCCSc4cccc5c4C(=O)N(C4CCC(=O)NC4=O)C5=O)CC3)s2)o1 (centres unmarked) | HH | cell growth or viability, CCK-8 | 0.1 µM | viability | 98% |
| O=C(Nc1ccccc1)Nc1cc(Br)cc(C(F)(F)F)c1 | LAD2 | degranulation |  | IC50 | 8.01 µM |
| CC(=O)Nc1ccc(Oc2nnc(-c3ccc(Cl)cc3)c3ccccc23)cc1 | HepG2 | cell growth or viability, MTT | 1.25 µM | cell death | 92.9% |
| CC(C)(C)c1cnc(CSc2cnc(NC(=O)C3CCN(C(=O)COCCOCCSc4cccc5c4C(=O)N(C4CCC(=O)NC4=O)C5=O)CC3)s2)o1 (centres unmarked) | HH | cell growth or viability, CCK-8 | 0.25 µM | viability | 92.9% |
| CNc1ncc2c(/C=C/C(=O)N3CCC(OC)CC3)nn(Cc3ccccc3C)c2n1 | OE33 | cell growth or viability, resazurin | 5 days | EC50 | 7.84 µM |
| CC(C)(C)c1cnc(CSc2cnc(NC(=O)C3CCN(CCCCCCCCSc4cccc5c4CN(C4CCC(=O)NC4=O)C5=O)CC3)s2)o1 (centres unmarked) | HH | cell growth or viability, CCK-8 | 0.2 µM | viability | 0% |
| CC(=NNC(=O)c1ccccc1O)c1ccc(Nc2nnc(-c3ccc(Cl)cc3)c3ccccc23)cc1 | HepG2 | cell growth or viability, MTT | 5 µM | cell death | 84.2% |

| SMILES | cell line | assay | setting | measurement | value |
| --- | --- | --- | --- | --- | --- |
| CC(C)(C)c1cnc(CSc2cnc(NC(=O)C3CCN(CCCCCSc4cccc5c4CN(C4CCC(=O)NC4=O)C5=O)CC3)s2)o1 (centres unmarked) | HH | cell growth or viability, CCK-8 | 1 nM | viability | 96.6% |
| O=C(Nc1ccccc1)Nc1ccc(Oc2nnc(-c3ccc(Cl)cc3)c3ccccc23)cc1 | HepG2 | cell growth or viability, MTT | 0.625 µM | cell death | 94.7% |
| CN(C)C1CCCN(C(=O)/C=C/c2nn(CC3CCCC3)c3ncnc(N)c23)C1 (centres unmarked) | OE33 | cell growth or viability, resazurin | 5 days | EC50 | > 30 µM |
| CC(=O)c1nn(-c2ccc(C)cc2)/c(=N/N=C(\C)c2ccc(NC(=O)c3ccccc3)cc2)s1 | HepG2 | cell growth or viability, MTT | 0.312 µM | viability | 5.09% |
| CC(C)(C)c1cnc(CSc2cnc(NC(=O)C3CCN(CCCCCCCCSc4cccc5c4C(=O)N(C4CCC(=O)NC4=O)C5=O)CC3)s2)o1 (centres unmarked) | HH | cell growth or viability, CCK-8 | 0.2 µM | viability | 10.7% |
| CNc1ncc2c(/C=C/C(=O)N3CCC(OC)CC3)nn(CC(C)(C)C)c2n1 | OE33 | cell growth or viability, resazurin | 5 days | EC50 | > 30 µM |
| CCOC(=O)c1nn(-c2cccc(Cl)c2)/c(=N/N=C(\C)c2ccc(NC(=O)c3ccc(Cl)cc3)cc2)s1 | HepG2 | cell growth or viability, MTT | 5 µM | viability | 2.59% |
| CC(=NNC(=O)c1cccnc1)c1ccc(Nc2nnc(-c3ccc(Cl)cc3)c3ccccc23)cc1 | HepG2 | cell growth or viability, MTT | 5 µM, 24 h | viability | 3.2% |
| O=C(Nc1cccc([N+](=O)[O-])c1)Nc1cccc(C(F)(F)F)c1 | LAD2 | degranulation |  | IC50 | 0.28 µM |
| CC(=NNC(=O)COc1ccc2c(C)c(Cc3ccccc3)c(=O)oc2c1C)c1ccc(Br)cc1 | HepG2 | cell growth or viability, MTT | 100 µg/mL | viability | 34.7% |
| CC(C)(C)c1cnc(CSc2cnc(NC(=O)C3CCN(CCCCCCCSc4cccc5c4C(=O)N(C4CCC(=O)NC4=O)C5=O)CC3)s2)o1 (centres unmarked) | HH | cell growth or viability, CCK-8 | 0.1 µM | viability | 92.7% |
| CNc1ncc2c(/C=C/C(=O)N3CCC(OC)CC3)nn(Cc3ccc(OC)cc3)c2n1 | OE33 | cell growth or viability, resazurin | 5 days | EC50 | 1.63 µM |
| CC(=O)c1nn(-c2ccccc2Cl)/c(=N/N=C(\C)c2ccc(NC(=O)c3ccccc3)cc2)s1 | HepG2 | cell growth or viability, MTT | 0.156 µM | viability | 30.2% |
| CNc1ncc2c(/C=C/C(=O)N3CCCCC3)nn(CC3CCCC3)c2n1 | OE33 | cell growth or viability, resazurin | 5 days | EC50 | > 30 µM |
| CC(=NNC(=S)Nc1ccccc1)c1ccc(Nc2nnc(-c3ccc(Cl)cc3)c3ccccc23)cc1 | HepG2 | cell growth or viability, MTT | 1.25 µM | cell death | 50% |
| CNc1ncc2c(/C=C/C(=O)N3CCCC3)nn(CC3CCCC3)c2n1 | OE33 | cell growth or viability, resazurin | 5 days | EC50 | > 30 µM |
| C=CC(=O)NC1CCN(c2ncc3ncnc(Nc4ccc(Oc5ccc6c(c5)ncn6C)c(C)c4)c3n2)CC1 | SW 1116 | cell growth or viability |  | EC50 | 0.0152 µM |
